Experiment [1] concerns the target N-terminal domain of LiaX (Enterococcus faecalis). Description: MST.
The target is the same in experiment [2]. Description: MST. This is another data set of the same source.
The target in experiment [3] is T1, N-terminal domain of LiaX (Enterococcus faecalis, UniProt Q834B6).
T1 sequence (Q834B6 1-275): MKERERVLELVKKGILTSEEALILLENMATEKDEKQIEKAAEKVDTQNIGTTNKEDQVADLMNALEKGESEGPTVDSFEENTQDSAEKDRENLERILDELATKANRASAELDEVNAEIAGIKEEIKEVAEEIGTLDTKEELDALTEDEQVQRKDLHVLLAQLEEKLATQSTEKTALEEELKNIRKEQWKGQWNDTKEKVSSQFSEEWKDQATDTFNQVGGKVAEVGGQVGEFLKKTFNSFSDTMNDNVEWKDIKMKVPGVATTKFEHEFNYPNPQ
Description: Microscale thermophoresis with His-tag specific dye, N-terminal domain of LiaX. In kind it is binding, Enterococcus faecalis S613. (Microscale thermophoresis detects binding through changes in fluorescence in a small temperature gradient.)

The next experiment deals with OG1RF and S613. The conditions noted are these: including against E. faecalis; ref [23], [24]; cited from earlier work.
The target of the next experiment is T2, N-terminal LiaX (Enterococcus faecalis, UniProt Q834B6).
T2 sequence (Q834B6 1-277): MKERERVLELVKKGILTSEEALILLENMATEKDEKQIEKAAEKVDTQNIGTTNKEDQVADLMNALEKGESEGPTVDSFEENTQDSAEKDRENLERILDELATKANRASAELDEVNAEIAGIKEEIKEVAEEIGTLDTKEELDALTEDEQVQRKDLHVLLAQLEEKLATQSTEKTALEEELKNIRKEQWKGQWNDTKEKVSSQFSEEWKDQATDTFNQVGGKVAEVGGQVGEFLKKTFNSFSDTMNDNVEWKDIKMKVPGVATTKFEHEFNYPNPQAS
The experiment can be described thus: LL-37 binding by microscale thermophoresis, amine reactive dye, N-terminal LiaX. On the set-up: species or system Enterococcus faecalis S613. Summed up:
(§1)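 Recombinant LiaX (full length or N-terminal domain, His/SUMO-tagged) was expressed in E. coli BL-21 and nickel-column purified, then labeled with NT-647. Microscale thermophoresis ran at 25% LED power in 0.1 M phosphate buffer pH 7.4, 0.0027 M KCl, 0.137 M NaCl and 1 mM TCEP, with or without 5% DMSO. Fluorescence changes were recorded across increasing LL-37 variant concentrations to derive Kd.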

Another experiment addresses T3, full length LiaX (Enterococcus faecalis, UniProt Q834B6).
T3 sequence (Q834B6 1-533): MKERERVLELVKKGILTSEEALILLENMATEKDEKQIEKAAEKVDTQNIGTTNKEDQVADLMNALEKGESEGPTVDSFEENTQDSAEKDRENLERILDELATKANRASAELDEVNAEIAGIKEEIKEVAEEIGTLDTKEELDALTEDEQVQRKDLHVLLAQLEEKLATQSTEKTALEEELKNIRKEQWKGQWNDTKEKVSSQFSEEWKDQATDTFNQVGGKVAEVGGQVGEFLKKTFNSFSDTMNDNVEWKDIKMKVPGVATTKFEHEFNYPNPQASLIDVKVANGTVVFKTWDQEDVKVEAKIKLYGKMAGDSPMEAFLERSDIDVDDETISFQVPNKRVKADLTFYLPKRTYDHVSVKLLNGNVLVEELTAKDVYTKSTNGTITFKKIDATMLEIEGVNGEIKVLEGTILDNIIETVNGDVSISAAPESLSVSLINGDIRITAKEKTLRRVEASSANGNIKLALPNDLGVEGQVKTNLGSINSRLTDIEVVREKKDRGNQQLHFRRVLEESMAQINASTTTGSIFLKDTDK
The experiment can be described thus: LL-37 binding by microscale thermophoresis, amine reactive dye, full length LiaX. On the set-up: species or system Enterococcus faecalis S613. The gist of the method:
as §1

A further experiment deals with liaFSR and liaXYZ. Description: qRT-PCR for liaFSR and liaXYZ expression. In kind it is cell-based, Enterococcus faecalis. The note with it: OG1RF. (Quantitative PCR measures a nucleic acid by following its amplification.)
Experiment [4] has as its system E. faecalis. The experiment can be described thus: Growth kinetics with LiaX. In kind it is cell-based, Enterococcus faecalis. The conditions noted are these: functional concentrations; 100 nM in BHI, OD600, 24 h.
For experiment [5], the system named is E. faecalis. Description: C. elegans infection assay with exogenous N-terminal LiaX. Format: in vivo, Enterococcus faecalis; host Caenorhabditis elegans. The gist of the method:
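Recombinant N-terminal LiaX domain (His/SUMO-tagged) was expressed in E. coli BL-21 and nickel-column purified. Synchronized young adult worms (60–90) were infected with E. faecalis on BHI agar plus gentamicin (10 µg/mL). They were then moved to a liquid killing format (20% BHI broth, 80% M9W buffer) containing N-terminal LiaX at 0.1 to 500 nM, held at 25 °C, and deaths scored daily. Results come from 3 independent experiments, with Kaplan–Meier log-rank or 1-way ANOVA analysis.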

In experiment [6] the test system is Staphylococcus aureus ATCC29213. The experiment can be described thus: DAP MIC by broth microdilution with exogenous LiaX or N-terminal LiaX, S. aureus. Format: cell-based. The note with it: 50 nM exogenous protein. (Dilution methods test growth across graded concentrations, often in twofold steps.)
Experiment [7] deals with DAP-S E. faecalis strains. Format: cell-based, Enterococcus faecalis.
The next experiment has as its system E. faecalis strains. Description: LL-37 killing assay. The note with it: OG1RFΔliaR; 50 µg/ml LL-37, 2 h. In kind it is cell-based, Enterococcus faecalis.

Entries after “also recorded” stand apart in the source; their conditions may differ. Like-named read-outs stand apart in the source and are kept apart here.

The term Kd denotes the free concentration of one partner at which half of the binding sites on the other are occupied at equilibrium, for simple one-to-one binding. Read a high Kd as weaker binding. For the molecule human cathelicidin LL-37 (peptide), the Kd came out at 5.27 µM in [1] and 10.6 µM in [2].
With “SSLLEKGLDGAKKAVGGLGKLGKDAVEDLESVGKGAVHDVKDVLDSVL [DCD-1L]”, the “binding affinity to N-terminal domain of LiaX” value in experiment [3] (His-tag specific dye, DCD-1L tested up to 1,000 µM) is given as “no detectable binding affinity”. The “antimicrobial activity” value in the experiment with OG1RF and S613 is “broad-spectrum antimicrobial activity, including against E. faecalis”.
For `CC[C@H](C)[C@H](NC(=O)[C@H](CCCCN)NC(=O)[C@H](CCC(=O)O)NC(=O)[C@H](CCCCN)NC(=O)[C@H](CO)NC(=O)[C@H](CCCCN)NC(=O)[C@H](CCCNC(=N)N)NC(=O)[C@H](Cc1ccccc1)NC(=O)[C@H](Cc1ccccc1)NC(=O)[C@H](CC(=O)O)NC(=O)CNC(=O)[C@H](CC(C)C)NC(=O)[C@@H](N)CC(C)C)C(=O)NCC(=O)N[C@@H](CCCCN)C(=O)N[C@@H](CCC(=O)O)C(=O)N[C@@H](Cc1ccccc1)C(=O)N[C@@H](CCCCN)C(=O)N[C@@H](CCCNC(=N)N)C(=O)N[C@H](C(=O)N[C@H](C(=O)N[C@@H](CCC(N)=O)C(=O)N[C@@H](CCCNC(=N)N)C(=O)N[C@H](C(=O)N[C@@H](CCCCN)C(=O)N[C@@H](CC(=O)O)C(=O)N[C@@H](Cc1ccccc1)C(=O)N[C@@H](CC(C)C)C(=O)N[C@@H](CCCNC(=N)N)C(=O)N[C@@H](CC(N)=O)C(=O)N[C@@H](CC(C)C)C(=O)N[C@H](C(=O)N1CCC[C@H]1C(=O)N[C@@H](CCCNC(=N)N)C(=O)N[C@H](C(=O)N[C@@H](CCC(=O)O)C(=O)N[C@@H](CO)C(=O)O)[C@@H](C)O)C(C)C)[C@@H](C)CC)C(C)C)[C@@H](C)CC` [LL-37], the results for the Kd (at N-terminal LiaX; in [3]; on full length LiaX) were 10.6 ± 0.43 µM, 5.27 ± 1.14 µM and 8.26 ± 0.28 µM, respectively.

B1: N-terminal LiaX: purified N-terminal LiaX (residues 1-277; His-tagged variant residues 1-275) (protein)
chain: T1 sequence (Q834B6 1-275)
modifications: labeled with a RED-tris-NTA his-tag specific dye (NanoTemper); left off: His6, C-terminal, kept
Take B1: the “transcription of liaFSR and liaXYZ” value with liaFSR and liaXYZ (50 nM protein without DAP, vs untreated) is “no effect on the levels of transcription”; in the experiment on liaFSR and liaXYZ (protein plus subinhibitory DAP, listed as N terminus of LiaX), “maximal activation of the LiaFSR cell envelope stress response; also recorded: highly up-regulated”. Besides, the “LiaFSR activation relative to DAP alone or DAP with full-length LiaX” value with liaFSR and liaXYZ (N terminus of LiaX plus DAP) is “significantly higher and more pronounced”. Also, the “effect on growth of E. faecalis” value with E. faecalis [4] is reported as “no impact on the growth”. In addition, the “virulence in C. elegans” value with E. faecalis [5] (OG1RF and S613, 100 nM purified N-terminal LiaX (Fig. 6), listed as N terminus of LiaX) is recorded as “more virulent; also recorded: increased virulence”; in the experiment on E. faecalis [5] (OG1RFΔliaR and TMΔliaR, exogenous N terminus of LiaX) it was “did not, however, alter the virulence”. For the same molecule, in the experiment with E. faecalis [5] (OG1RF or S613, 5-100 nM N-terminus LiaX), the “virulence in C. elegans, dose dependence” value is given as “dose-dependent manner”. In addition, the “change in DAP MIC” value in experiment [6] is recorded as “did not change under any condition”. For the same molecule, the “increase in DAP MIC” value in [7] (OG1RF, 50 nM exogenous protein) was “over 8 fold”; in experiment [7] (S613, 50 nM exogenous protein), “over 8 fold”. Moreover, the “protection against DAP” value is given as “high level of protection to OG1RF in a concentration-dependent manner” in [7] (OG1RF, 1 to 100 nM N-terminal LiaX, up to 200 nM full-length LiaX) and “did not protect OG1RFΔliaR against DAP” in experiment [7] (OG1RFΔliaR, 50 nM exogenous protein). Further, in the experiment on E. faecalis strains, the “protection from LL-37 killing” value is reported as “did not protect OG1RFΔliaR from LL-37–mediated killing”.

The values above are taken from paper PMC6936494 (Proceedings of the National Academy of Sciences of the …, 2019).
